Experimental data taken from PubChem BioAssay.
The list shows a part of the results. Values without a mark were called inactive. Activity calls are given as the source filed them.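 Rule for the calls, unless noted: active = mean inhibition over three repeats above a set limit taken from the earlier primary screen (cut at about 38% in these data); inactive = the rest.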

What follows are compounds tested against COUP transcription factor 2 (Homo sapiens) (UniProt P24468) (assay: retest of COUP-TFII reporter suppressors – cell-based, luciferase reporter, HEK293, triplicate, confirmation (AID 687008;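 note: 100% = cells given the luciferase reporter alone without the COUP-TF2 vector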)). Conditions: HEK293 NGFI-A luciferase reporter, luminescence; at 8.5 µM; active compounds read high.
Chain of COUP transcription factor 2 (Homo sapiens) (P24468 whole entry, looked up): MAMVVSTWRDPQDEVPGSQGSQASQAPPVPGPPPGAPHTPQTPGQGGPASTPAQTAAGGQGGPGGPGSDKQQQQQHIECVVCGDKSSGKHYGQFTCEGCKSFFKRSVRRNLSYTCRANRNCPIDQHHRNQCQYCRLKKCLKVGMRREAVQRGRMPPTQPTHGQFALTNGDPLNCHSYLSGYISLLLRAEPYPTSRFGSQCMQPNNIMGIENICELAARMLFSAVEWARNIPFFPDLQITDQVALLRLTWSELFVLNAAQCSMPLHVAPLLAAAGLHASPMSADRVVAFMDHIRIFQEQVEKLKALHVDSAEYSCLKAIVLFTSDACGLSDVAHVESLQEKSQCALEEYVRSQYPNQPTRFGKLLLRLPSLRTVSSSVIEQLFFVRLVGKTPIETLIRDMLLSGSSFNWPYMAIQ

Compound	inhibition
O=C(Nc1ccc(S(=O)(=O)NCC2CCCO2)cc1)c1ccc(F)cc1 (stereo not given)	13.8%
NS(=O)(=O)c1ccc(CCNC(=O)c2ccc(Cl)c(S(=O)(=O)N3CCCCCC3)c2)cc1	39.1% (active)
Cc1ccccc1OCC(=O)Nc1ccc(N2CCN(C(=O)C(C)C)CC2)c(Cl)c1	10.5%
CN(CCc1ccccc1)C(=O)c1cccc(NC(=O)Cc2cccc(NC(=O)C3CCCN(C(=O)CCc4ccccc4)C3)c2)c1 (stereo not given)	15.9%
CCN(CC)P(=O)(C(NC(=O)OC)C(F)(F)C(F)(F)C(F)(F)C(F)F)N(CC)CC (stereo not given)	14.8%
Cc1ccc(NC(=O)C2CC(=O)N(c3ccc4c(c3)OCCO4)C2)cc1S(=O)(=O)N1CCCCCC1 (stereo not given)	14.1%
Cc1ccc(CNC(=O)Nc2nnc([C@H]3C[C@H](O)[C@@H](CO)O3)s2)cc1	11.2%
CCOC(=O)N1CCN(C(=O)C[C@@H]2C(=O)N(CCc3ccc(Cl)cc3)C3=CCCC[C@]32C(=O)OCC)CC1	9.27%
c1ccc(Cc2ccc(OCCn3ccnc3)cc2)cc1	9.96%
CCC(=O)Nc1ccc(C(=O)CSc2nnc(CNc3ccc(Cl)cc3)o2)cc1OC	17.3%
CCc1ccc(-c2nc(SCC(=O)NC3CCCC3)n[nH]2)cc1	11.9%
CCOC(=O)C1(CCOc2ccccc2)CCN(Cc2cc(OC)cc(OC)c2)CC1	9.24%
CN(c1cccc(NC(=O)c2ccc(CN3CCc4ccccc4C3)cc2)c1)S(C)(=O)=O	41.2% (active)
Cc1ccc(Nc2nc(CSc3nnc(-c4ccncc4)n3-c3ccccc3C)cs2)cc1	11.9%
Cc1ccc(OCC(=O)Nc2ccc(N3CCN(C(=O)c4ccco4)CC3)cc2)c(C)c1	24.3%
COc1ccc(NC(=O)C2Cc3c(-c4cccc(NC(C)=O)c4)ccnc3O2)cc1OC (stereo not given)	14.6%
Cc1ccc(-n2nc3c(=O)n(C(C)C(=O)NCc4ccc5c(c4)OCO5)nc(C)c3c2C)cc1 (stereo not given)	11.8%
COc1cc(/C=C/C(=O)n2cnc3ccccc32)cc(OC)c1OC	16.1%
CN(C(=O)c1cccc(NC(=O)Cc2cccc([N+](=O)[O-])c2)c1)C1CCCCC1	1.83%
COc1ccc(OC)c(CNC(=O)Cn2nc(C)c3c(C)n(-c4ccc(C)cc4)nc3c2=O)c1	51.1% (active)
O=C(Nc1ccc(S(=O)(=O)N2CCOCC2)cc1)C1CCN(S(=O)(=O)c2ccc(Cl)cc2)CC1	12.2%
Cc1nc(C(=O)NCc2ccccc2)sc1C1(C)CC(c2cccnc2)=NO1 (stereo not given)	6.06%
NS(=O)(=O)c1ccc(CCNc2nc(C(F)(F)F)nc3ccccc23)cc1	0.16%
N#CC(C#N)=CN=c1ccn(Cc2ccc(Cl)cc2Cl)cc1	9.12%
CCCCn1c(SCc2ncc(-c3ccccc3)o2)nc2cc(S(N)(=O)=O)ccc21	14.4%
Cc1ccccc1CS(=O)(=O)Cc1ccc(C(=O)Nc2ccc(Cl)cc2)o1	41.5% (active)
O=C(c1cc(C(=O)N2CCN(c3ccc(F)cc3)CC2)cc([N+](=O)[O-])c1)N1CCN(c2ccc(F)cc2)CC1	46.7% (active)

Each compound was assayed against (Lyso)-N-acylphosphatidylethanolamine lipase (Mus musculus) (UniProt Q8VD66) (assay: mouse ABHD4 hydrolase blockers, triplicate – biochemical, fluorescence polarization, confirmation (AID 720658;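 active = mean inhibition across replicates above the hit cutoff set in the primary screen, cut at about 30% in these data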;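 note: 0% = wild-type ABHD4 with DMSO and 100% = catalytically dead S159A mutant with DMSO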)). Conditions: purified mABHD4, FP-Rh probe fluorescence polarization; at 8.92 µM; active compounds read high.
Chain of (Lyso)-N-acylphosphatidylethanolamine lipase (Mus musculus) (Q8VD66 whole entry, looked up): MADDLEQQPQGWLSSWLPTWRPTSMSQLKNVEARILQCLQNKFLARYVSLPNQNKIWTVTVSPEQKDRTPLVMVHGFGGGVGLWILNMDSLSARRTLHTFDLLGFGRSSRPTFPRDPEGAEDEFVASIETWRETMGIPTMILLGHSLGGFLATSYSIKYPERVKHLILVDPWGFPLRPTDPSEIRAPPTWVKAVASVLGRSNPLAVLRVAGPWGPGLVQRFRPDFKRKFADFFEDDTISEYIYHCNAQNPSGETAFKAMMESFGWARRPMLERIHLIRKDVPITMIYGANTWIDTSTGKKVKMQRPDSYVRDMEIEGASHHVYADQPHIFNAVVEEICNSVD
In short: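 Also added: Rhodamine-tagged fluorophosphonate probe FP-Rh / Assay system: mouse wild-type ABHD4 enzyme / Evaluation: % inhibition relative to DMSO and S159A mutant controls / Medium: HEPES pH 7.0 buffer with NaCl and Pluronic F-127 / Detection: fluorescence polarization at 525 nm excitation, 598 nm emission / Timing: 45 min compound-enzyme pre-incubation, then 60 min probe incubation, 25 °C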

Compound	inhibition
Cc1cccc(-n2cnc(C(=O)NNC(=S)Nc3ccccc3)c2)n1	57.2% (active)
CCCCCCSc1ccc(-c2nc3ccc(Cl)cn3c2NCc2ccccc2)cc1	5.45%
COC(=O)c1oc2ccc(Br)cc2c1NC(C)=O	-0.79%
CCOC(=O)C1=C(C)N=C2c3ccccc3C(=O)C2C1c1ccc(Br)cc1 (stereo not given)	44.8% (active)
O=C(COC(=O)c1ccc(O)cc1O)c1ccc2c(c1)OCCO2	40.2% (active)
Cc1cc2ccccc2n1CCNC(=O)COc1ccc2ccccc2c1	1.54%
CC/C(=C(/c1ccccc1)c1ccc(OCC[N+](C)(C)C)cc1)c1ccccc1	36.6% (active)
CC1CCN(c2ccc(C(=O)O)cc2NS(=O)(=O)c2ccc(Br)s2)CC1	47.5% (active)
